Laboratory results from ChEMBL document CHEMBL5380827, “Structure-Based Design of Y-Shaped Covalent TEAD Inhibitors” (J Med Chem, 2023).

What was measured:
[1] = Inhibition of N-terminal GST/His6-tagged human recombinant TEAD1 (209 to 424 residues)/YBD (unknown origin) incubated for 5 hrs by TR-FRET assay
In short: (§1)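 His-tagged TEAD YAP-binding domain protein (100 nM), expressed in Rosetta(DE3) pLysS and purified by cobalt resin then gel filtration. Protein preincubated with inhibitor for 5 h in 50 mM HEPES pH 7.5, 200 mM NaCl, 0.1% Pluronic F-68. Then 800 nM tracer WZJ-10 and anti-6His Tb cryptate (50 ng/mL final) added; TR-FRET read at 490/520 nm. Mean ± SEM of two experiments, each in biological triplicate.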

[2] = Inhibition of N-terminal His6-tagged human recombinant TEAD2 (217 to 447 residues)/ recombinant YBD (unknown origin) incubated for 5 hrs by TR-FRET assay; in short: as §1
[3] = Inhibition of N-terminal His6-tagged human recombinant TEAD3 (216 to 434 residues)/ recombinant YBD (unknown origin) incubated for 5 hrs by TR-FRET assay; in short: as §1
[4] = Inhibition of N-terminal His6-tagged human recombinant TEAD4 (209 to 427 residues)/ recombinant YBD (unknown origin) incubated for 5 hrs by TR-FRET assay; in short: as §1
[5] = Inhibition of TEAD transcriptional activity in human NCI-H226 cells assessed as luciferase activity measured for 3 days by reporter gene assay; format: cell-based; settings: NCI-H226, 72 h
In short: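 NCI-H226 cells transduced with a pan-TEAD response element luciferase reporter lentivirus (8 μg/mL polybrene) and puromycin-selected. Seeded at 1000 cells per well in 384-well plates and treated with inhibitor for 3 days. Luciferase read with One-Glo and normalized to CellTiter-Glo viability.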

NCI-H226 = assay: Antiproliferative activity against human NCI-H226 cells assessed as reduction in cell viability measured for 5 days by celliter-glo assay; format: functional, cell-based; settings: NCI-H226, 120 h
In short: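 NCI-H226 mesothelioma cells grown in RPMI1640 with 10% FBS and 1% penicillin/streptomycin, seeded at 100 cells per well in 384-well plates. Inhibitor added by digital dispenser, 5-day incubation. CellTiter-Glo luminescence read after 20 min, normalized to DMSO-treated samples. Mean ± SD of n = 3 biological independent samples.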

[6] = Antiproliferative activity against human 94T778 cells assessed as reduction in cell viability measured for 5 days by celliter-glo assay; format: functional, cell-based; settings: 94T778, 120 h
In short: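 94T778 well-differentiated liposarcoma cells grown in RPMI1640 with 10% FBS and 1% penicillin/streptomycin. Treated with inhibitor for 5 days and viability read as CellTiter-Glo luminescence. Mean ± SD of n = 3 biological independent samples.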

| IC50 [1] | IC50 [2] | IC50 [3] | IC50 [4] | IC50 [5] | IC50 (NCI-H226) | SMILES | IC50 [6] |
| --- | --- | --- | --- | --- | --- | --- | --- |
| 44 nM | 459 nM | 47 nM | > 10000 nM | 229 nM | – | CC#CC(=O)N1C[C@@H](n2cc(-c3cccnc3)nn2)[C@H](OCc2ccc(C(F)(F)F)cc2)C1 | – |
| 1030 nM | > 10000 nM | 1640 nM | > 10000 nM | 1710 nM | – | CN(C)C/C=C/C(=O)N1C[C@@H](n2cc(-c3cccnc3)nn2)[C@H](OCc2ccc(C(F)(F)F)cc2)C1 | – |
| 29 nM | 197 nM | 31 nM | 467 nM | 86 nM | 131 nM | C=C(F)C(=O)N1C[C@@H](n2cc(-c3cccnc3)nn2)[C@H](OCc2ccc(C(F)(F)F)cc2)C1 | 173 nM |
| 42 nM | 19 nM | 19 nM | > 10000 nM | 2740 nM | – | C=C(C(=O)N1C[C@@H](n2cc(-c3cccnc3)nn2)[C@H](OCc2ccc(C(F)(F)F)cc2)C1)C(F)(F)F | – |
| 47 nM | 275 nM | 32 nM | 71 nM | 17 nM | 24 nM | C=C(F)C(=O)N1C[C@@H](Nc2ncccn2)[C@H](OCc2ccc(C(F)(F)F)cc2)C1 | 40 nM |
| 31 nM | 40 nM | 19 nM | 35 nM | – | – | Cc1cccc([C@H](C)NC(=O)c2ccc3c(-c4ccc(C(F)(F)F)cc4)cccc3c2)n1 | – |
| 118 nM | 26 nM | 38 nM | 604 nM | 1380 nM | – | C=CC(=O)N1C[C@@H](n2cc(-c3cccnc3)nn2)[C@H](OCC23CC4CC(CC(C4)C2)C3)C1 (mixture of isomers) | – |
| 51 nM | 305 nM | 51 nM | 83 nM | 153 nM | – | C=CC(=O)N1C[C@@H](OCc2ccc(C(F)(F)F)cc2)[C@H](c2ccc(S(C)(=O)=O)cc2)C1 (racemic) | – |
| 56 nM | 1240 nM | 121 nM | 427 nM | 171 nM | 246 nM | C=CC(=O)N1CC[C@@H](OCc2ccc(C(F)(F)F)cc2)[C@H](Nc2ncc(F)cn2)C1 (racemic) | 1020 nM |
| 207 nM | 230 nM | 144 nM | 2480 nM | 670 nM | – | C=CC(=O)N1C[C@@H](n2cc(-c3cccnc3)nn2)[C@H](OCc2ccc(C(F)(F)F)cn2)C1 (racemic) | – |
| 264 nM | 50 nM | 68 nM | 685 nM | 467 nM | – | C=CC(=O)N1C[C@@H](n2cc(-c3cccnc3)nn2)[C@H](OCC2CCC(F)(F)CC2)C1 (racemic) | – |
| 56 nM | 178 nM | 36 nM | 111 nM | 131 nM | 368 nM | C=CC(=O)N1C[C@@H](n2cccn2)[C@H](OCc2ccc(C(F)(F)F)cc2)C1 (racemic) | 258 nM |
| 42 nM | 103 nM | 50 nM | 98 nM | 90 nM | 150 nM | C=CC(=O)N1C[C@@H](n2ncccc2=O)[C@H](OCc2ccc(C(F)(F)F)cc2)C1 (racemic) | 214 nM |
| 37 nM | 49 nM | 26 nM | 25 nM | 106 nM | 63 nM | C=CC(=O)N1C[C@@H](n2cc(-c3cccnc3)nn2)[C@H](OCc2ccc(C(F)(F)F)cc2)C1 (racemic) | 173 nM |
| 391 nM | 911 nM | 834 nM | > 10000 nM | 2210 nM | – | C=CC(=O)N1C[C@@H](n2cc(-c3cccnc3)nn2)[C@H](OCc2ccc(C(F)(F)F)nc2)C1 (racemic) | – |
| 425 nM | 230 nM | 426 nM | > 10000 nM | 985 nM | – | C=CC(=O)N1C[C@@H](n2cc(-c3cccnc3)nn2)[C@H](OCc2cc(Cl)cc(C(F)(F)F)c2)C1 (racemic) | – |
| 80 nM | 578 nM | 429 nM | 236 nM | 522 nM | – | C=CC(=O)N1CCN(c2ncccn2)CC(OCc2ccc(C(F)(F)F)cc2)C1 (racemic) | – |
| 40 nM | 103 nM | 51 nM | 718 nM | 206 nM | – | C=CC(=O)N1C[C@@H](n2cc(-c3ccncn3)nn2)[C@H](OCc2ccc(C(F)(F)F)cc2)C1 (racemic) | – |
| 29 nM | 9 nM | 30 nM | 25 nM | 14 nM | 16 nM | C=CC(=O)N1C[C@@H](Nc2ncccn2)[C@H](OCc2ccc(C(F)(F)F)cc2)C1 (racemic) | 34 nM |
| 100 nM | 604 nM | 215 nM | 4430 nM | 1720 nM | – | C=CC(=O)N1C[C@@H](n2cc(-c3cccnc3)nn2)[C@H](OCc2cc(C(F)(F)F)ccc2Cl)C1 (racemic) | – |
| 30 nM | 17 nM | 26 nM | 21 nM | 16 nM | 28 nM | C=CC(=O)N1C[C@@H](Nc2ncc(F)cn2)[C@H](OCc2ccc(C(F)(F)F)cc2)C1 (racemic) | 114 nM |
| 33 nM | 192 nM | 48 nM | 62 nM | 58 nM | 186 nM | C=CC(=O)N1C[C@@H](Cc2ccccn2)[C@H](OCc2ccc(C(F)(F)F)cc2)C1 (racemic) | 612 nM |
| 31 nM | 79 nM | 20 nM | 406 nM | 153 nM | – | C=CC(=O)N1C[C@@H](n2ccnn2)[C@H](OCc2ccc(C(F)(F)F)cc2)C1 (racemic) | – |
